Assay results from ChEMBL document CHEMBL3621107, “Ring fusion strategy for synthesis and lead optimization of sulfur-substituted anthra[1,2-c][1,2,5]thiadiazole-6,11-dione derivatives as promising scaffold of antitumor agents” (Eur J Med Chem, 2015).

Key:
[1] = test system: HT-29; assay: Cytotoxicity against human HT-29 cells assessed as cell growth at 10 uM after 48 hrs by SRB assay relative to control; assay type: functional; conditions: HT-29, 48 h, read-out: Activity
Outline: (§1)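 First-stage NCI-60 screen by the NCI Developmental Therapeutics Program. Each compound was tested once at a single concentration of 10 μM against the 60-cell-line panel. Growth percentage was reported for each cell line.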

[2] = test system: SF-295; assay: Cytotoxicity against human SF295 cells assessed as cell growth at 10 uM after 48 hrs by SRB assay relative to control; assay type: functional; conditions: SF-295, 48 h, read-out: Activity
Outline: (§2)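 First-stage NCI DTP one-dose screen against the 60 human tumour cell line panel. Compounds were tested at a single 10 μM level, and results are given as growth percentage.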

[3] = test system: SNB-19; assay: Cytotoxicity against human SNB19 cells assessed as cell growth at 10 uM after 48 hrs by SRB assay relative to control; assay type: functional; conditions: SNB-19, 48 h, read-out: Activity
Outline: (§3)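 NCI-60 one-dose screen run by NCI DTP: each cell line exposed to a single 10 µM dose, and percentage growth recorded against untreated growth.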

[4] = test system: ACHN; assay: Cytotoxicity against human ACHN cells assessed as cell growth at 10 uM after 48 hrs by SRB assay relative to control; assay type: functional; conditions: read-out: Activity; outline: as §1
[5] = test system: M14; assay: Cytotoxicity against human M14 cells assessed as cell growth at 10 uM after 48 hrs by SRB assay relative to control; assay type: functional; conditions: M14, 48 h, read-out: Activity; outline: as §1
[6] = test system: HOP-62; assay: Cytotoxicity against human HOP62 cells assessed as cell growth at 10 uM after 48 hrs by SRB assay relative to control; assay type: functional; conditions: HOP-62, 48 h, read-out: Activity; outline: as §1
[7] = test system: 786-0; assay: Cytotoxicity against human 786-0 cells assessed as cell growth at 10 uM after 48 hrs by SRB assay relative to control; assay type: functional; conditions: 786-0, 48 h, read-out: Activity; outline: as §1
[8] = test system: A498; assay: Cytotoxicity against human A498 cells assessed as cell growth at 10 uM after 48 hrs by SRB assay relative to control; assay type: functional; conditions: A498, 48 h, read-out: Activity; outline: as §1
[9] = test system: NCI-H226; assay: Cytotoxicity against human NCI-H226 cells assessed as cell growth at 10 uM after 48 hrs by SRB assay relative to control; assay type: functional; conditions: NCI-H226, 48 h, read-out: Activity; outline: as §2
[10] = test system: SK-MEL-2; assay: Cytotoxicity against human SK-MEL-2 cells assessed as cell growth at 10 uM after 48 hrs by SRB assay relative to control; assay type: functional; conditions: SK-MEL-2, 48 h, read-out: Activity; outline: as §2
[11] = test system: SN12C; assay: Cytotoxicity against human SN12C cells assessed as cell growth at 10 uM after 48 hrs by SRB assay relative to control; assay type: functional; conditions: read-out: Activity; outline: as §2
[12] = test system: HL-60(TB); assay: Cytotoxicity against human HL-60(TB) cells assessed as cell growth at 10 uM after 48 hrs by SRB assay relative to control; assay type: functional; conditions: HL-60, 48 h, read-out: Activity
Outline: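 NCI Developmental Therapeutics Program 60-cell-line screen, first stage: a single dose of 10 μM against the panel, reported as percentage growth.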

[13] = test system: HCT-15; assay: Cytotoxicity against human HCT15 cells assessed as cell growth at 10 uM after 48 hrs by SRB assay relative to control; assay type: functional; conditions: HCT-15, 48 h, read-out: Activity; outline: as §1
[14] = test system: OVCAR-5; assay: Cytotoxicity against human OVCAR5 cells assessed as cell growth at 10 uM after 48 hrs by SRB assay relative to control; assay type: functional; conditions: OVCAR-5, 48 h, read-out: Activity; outline: as §2
[15] = test system: NCI/ADR-RES; assay: Cytotoxicity against human NCI/ADR-RES cells assessed as cell growth at 10 uM after 48 hrs by SRB assay relative to control; assay type: functional; conditions: read-out: Activity; outline: as §2
[16] = test system: MDA-MB-231; assay: Cytotoxicity against human MDA-MB-231 cells assessed as cell growth at 10 uM after 48 hrs by SRB assay relative to control; assay type: functional; conditions: MDA-MB-231, 48 h, read-out: Activity; outline: as §2
[17] = test system: SK-OV-3; assay: Cytotoxicity against human SKOV3 cells assessed as cell growth at 10 uM after 48 hrs by SRB assay relative to control; assay type: functional; conditions: SK-OV-3, 48 h, read-out: Activity; outline: as §2
[18] = test system: SK-MEL-28; assay: Cytotoxicity against human SK-MEL-28 cells assessed as cell growth at 10 uM after 48 hrs by SRB assay relative to control; assay type: functional; conditions: SK-MEL-28, 48 h, read-out: Activity; outline: as §2
[19] = test system: KM12; assay: Cytotoxicity against human KM12 cells assessed as cell growth at 10 uM after 48 hrs by SRB assay relative to control; assay type: functional; conditions: KM12, 48 h, read-out: Activity; outline: as §1
[20] = test system: RXF 393; assay: Cytotoxicity against human RXF393 cells assessed as cell growth at 10 uM after 48 hrs by SRB assay relative to control; assay type: functional; conditions: RXF 393, 48 h, read-out: Activity; outline: as §2
[21] = test system: PC-3; assay: Cytotoxicity against human PC3 cells assessed as cell growth at 10 uM after 48 hrs by SRB assay relative to control; assay type: functional; conditions: PC-3, 48 h, read-out: Activity; outline: as §2
[22] = test system: DU-145; assay: Cytotoxicity against human DU145 cells after 72 hrs by MTT assay; assay type: functional, cell-based; conditions: DU-145, 72 h
Outline: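 DU-145 cells grown in RPMI-1640 with 5% heat-inactivated fetal calf serum at 37 °C, 5% CO2. About 2×10^3 cells per well were seeded and incubated for 24 h. Compounds were dissolved in DMSO freshly and diluted into medium (vehicle 0.1% DMSO), then cells were exposed for 72 h. MTT was added for 3 h at 37 °C and absorbance read at 570 nm.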

[23] = test system: OVCAR-3; assay: Cytotoxicity against human OVCAR3 cells assessed as cell growth at 10 uM after 48 hrs by SRB assay relative to control; assay type: functional; conditions: OVCAR-3, 48 h, read-out: Activity; outline: as §2
[24] = test system: K562; assay: Cytotoxicity against human K562 cells assessed as cell growth at 10 uM after 48 hrs by SRB assay relative to control; assay type: functional; conditions: K562, 48 h, read-out: Activity; outline: as §1
[25] = test system: RPMI-8226; assay: Cytotoxicity against human RPMI8226 cells assessed as cell growth at 10 uM after 48 hrs by SRB assay relative to control; assay type: functional; conditions: RPMI-8226, 48 h, read-out: Activity; outline: as §2
[26] = test system: MDA-MB-435; assay: Cytotoxicity against human MDA-MB-435 cells assessed as cell growth at 10 uM after 48 hrs by SRB assay relative to control; assay type: functional; conditions: MDA-MB-435, 48 h, read-out: Activity; outline: as §2
[27] = test system: OVCAR-8; assay: Cytotoxicity against human OVCAR8 cells assessed as cell growth at 10 uM after 48 hrs by SRB assay relative to control; assay type: functional; conditions: OVCAR-8, 48 h, read-out: Activity; outline: as §2
[28] = test system: U-251; assay: Cytotoxicity against human U251 cells assessed as cell growth at 10 uM after 48 hrs by SRB assay relative to control; assay type: functional; conditions: U-251, 48 h, read-out: Activity; outline: as §3
[29] = test system: SF-268; assay: Cytotoxicity against human SF268 cells assessed as cell growth at 10 uM after 48 hrs by SRB assay relative to control; assay type: functional; conditions: SF-268, 48 h, read-out: Activity; outline: as §2
[30] = test system: A549; assay: Cytotoxicity against human A549 cells assessed as cell growth at 10 uM after 48 hrs by SRB assay relative to control; assay type: functional; conditions: A549, 48 h, read-out: Activity; outline: as §1

## O=C1c2ccccc2C(=O)c2c1cc(Sc1ccc(F)cc1F)c1nsnc21
[1]
  growth at 10 µM: 102%
[2]
  growth at 10 µM: 68.8%
[3]
  growth at 10 µM: 87.3%
[4]
  growth at 10 µM: 34.9%
[5]
  growth at 10 µM: 53.8%
[6]
  growth at 10 µM: 58.5%
[7]
  growth at 10 µM: 3.74%
[8]
  growth at 10 µM: 50.8%
[9]
  growth at 10 µM: 88.8%
[10]
  growth at 10 µM: 51.8%
[11]
  growth at 10 µM: 9.12%
[12]
  growth at 10 µM: -37.7%
[13]
  growth at 10 µM: 45.8%
[14]
  growth at 10 µM: 110%
[15]
  growth at 10 µM: -26.2%
[16]
  growth at 10 µM: -9.73%
[17]
  growth at 10 µM: 92.6%
[18]
  growth at 10 µM: 79.5%
[19]
  growth at 10 µM: 51.8%
[20]
  growth at 10 µM: 36.7%
[21]
  growth at 10 µM: -9.72%
[22]
  IC50: 9.12 µM
[23]
  growth at 10 µM: -52.3%
[24]
  growth at 10 µM: -21.1%
[25]
  growth at 10 µM: 6.29%
[26]
  growth at 10 µM: -85.3%
[27]
  growth at 10 µM: 0.32%
[28]
  growth at 10 µM: 34.5%
[29]
  growth at 10 µM: 8.47%
[30]
  growth at 10 µM: 112%

## Cc1cc(C)cc(Sc2cc3c(c4nsnc24)C(=O)c2ccccc2C3=O)c1
[1]
  growth at 10 µM: 105%
[2]
  growth at 10 µM: 91.1%
[3]
  growth at 10 µM: 107%
[4]
  growth at 10 µM: 98%
[5]
  growth at 10 µM: 100%
[6]
  growth at 10 µM: 91%
[7]
  growth at 10 µM: 98.2%
[8]
  growth at 10 µM: 93.6%
[9]
  growth at 10 µM: 88%
[10]
  growth at 10 µM: 108%
[11]
  growth at 10 µM: 105%
[12]
  growth at 10 µM: 73.7%
[13]
  growth at 10 µM: 90.9%
[14]
  growth at 10 µM: 107%
[15]
  growth at 10 µM: 97.5%
[16]
  growth at 10 µM: 99.2%
[17]
  growth at 10 µM: 97.5%
[18]
  growth at 10 µM: 112%
[19]
  growth at 10 µM: 105%
[20]
  growth at 10 µM: 112%
[21]
  growth at 10 µM: 81.3%
[22]
  IC50: > 15 µM
[23]
  growth at 10 µM: 118%
[24]
  growth at 10 µM: 75.6%
[25]
  growth at 10 µM: 89.1%
[26]
  growth at 10 µM: 105%
[27]
  growth at 10 µM: 92.2%
[28]
  growth at 10 µM: 108%
[29]
  growth at 10 µM: 108%
[30]
  growth at 10 µM: 107%

## Cc1ccccc1Sc1cc2c(c3nsnc13)C(=O)c1ccccc1C2=O
[1]
  growth at 10 µM: 104%
[2]
  growth at 10 µM: 105%
[3]
  growth at 10 µM: 104%
[4]
  growth at 10 µM: 89.8%
[5]
  growth at 10 µM: 94.2%
[6]
  growth at 10 µM: 59.5%
[7]
  growth at 10 µM: 100%
[8]
  growth at 10 µM: 85.5%
[9]
  growth at 10 µM: 95.7%
[10]
  growth at 10 µM: 73.3%
[11]
  growth at 10 µM: 86%
[12]
  growth at 10 µM: 79.5%
[13]
  growth at 10 µM: 38.6%
[14]
  growth at 10 µM: 126%
[15]
  growth at 10 µM: 59.5%
[16]
  growth at 10 µM: 60.7%
[17]
  growth at 10 µM: 93.8%
[18]
  growth at 10 µM: 106%
[19]
  growth at 10 µM: 103%
[20]
  growth at 10 µM: 95.9%
[21]
  growth at 10 µM: 73.3%
[22]
  IC50: > 15 µM
[23]
  growth at 10 µM: 5.3%
[24]
  growth at 10 µM: 32.3%
[25]
  growth at 10 µM: 48.6%
[26]
  growth at 10 µM: 80.6%
[27]
  growth at 10 µM: 76.3%
[28]
  growth at 10 µM: 62.4%
[29]
  growth at 10 µM: 74.7%
[30]
  growth at 10 µM: 105%

## O=C1c2ccccc2C(=O)c2c1cc(Sc1ccccc1Br)c1nsnc21
[1]
  growth at 10 µM: 96.5%
[2]
  growth at 10 µM: 100%
[3]
  growth at 10 µM: 71.4%
[4]
  growth at 10 µM: 25.5%
[5]
  growth at 10 µM: 59.5%
[6]
  growth at 10 µM: 4.88%
[7]
  growth at 10 µM: -6.19%
[8]
  growth at 10 µM: 24.2%
[9]
  growth at 10 µM: 92.1%
[10]
  growth at 10 µM: 35%
[11]
  growth at 10 µM: 22.6%
[12]
  growth at 10 µM: -44%
[13]
  growth at 10 µM: 39.7%
[14]
  growth at 10 µM: 121%
[15]
  growth at 10 µM: -29.9%
[16]
  growth at 10 µM: 16.9%
[17]
  growth at 10 µM: 66.7%
[18]
  growth at 10 µM: 64.7%
[19]
  growth at 10 µM: 57.9%
[20]
  growth at 10 µM: -8.53%
[21]
  growth at 10 µM: 4.23%
[22]
  IC50: 9.58 µM
[23]
  growth at 10 µM: -65.8%
[24]
  growth at 10 µM: 29.7%
[25]
  growth at 10 µM: 9.4%
[26]
  growth at 10 µM: -73%
[27]
  growth at 10 µM: 2.47%
[28]
  growth at 10 µM: 11.5%
[29]
  growth at 10 µM: -5.11%
[30]
  growth at 10 µM: 95.4%
